Holding throughout (assay type): functional
Experiment [1] has as its system Mycobacterium tuberculosis. In words: Antimycobacterial activity against Mycobacterium tuberculosis H37Rv ATCC 27294 by alamar blue assay. The essentials: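 Microplate Alamar Blue Assay; MIC is the lowest concentration giving ≥90% reduction in fluorescence relative to the mean of replicate bacterium-only controls. MDR strain 6133 is resistant to isoniazid and rifampicin.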

Experiment [2] has as its system Klebsiella pneumoniae. The experiment is described as follows: Antibacterial activity against Klebsiella pneumoniae 14-1 after 18 to 24 hrs. The gist of the method: (§1)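 MIC by standard NCCLS reference procedure (M100-S11); lowest concentration of compound inhibiting visible bacterial growth after incubation at 35 °C for 18–24 h, read as complete inhibition of growth. Ciprofloxacin, levofloxacin and moxifloxacin run alongside as reference agents.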

In experiment [3] the test system is Klebsiella pneumoniae. In words: Antibacterial activity against Klebsiella pneumoniae 14-2 after 18 to 24 hrs. The gist of the method:
as §1

The subject of experiment [4] is Staphylococcus aureus. In words: Antibacterial activity against methicillin-resistant Staphylococcus aureus 14-4 after 18 to 24 hrs.
Experiment [5] has as its system Staphylococcus aureus. The experiment is described as follows: Antibacterial activity against methicillin-sensitive Staphylococcus aureus 14-1 after 18 to 24 hrs. The gist of the method: as §1
Experiment [6] relates to Staphylococcus aureus. In words: Antibacterial activity against methicillin-resistant Staphylococcus aureus 14-5 after 18 to 24 hrs.
The test system of experiment [7] is Enterococcus faecalis. The experiment is described as follows: Antibacterial activity against Enterococcus faecalis 14-1 after 18 to 24 hrs. The essentials: as §1
In experiment [8] the test system is Staphylococcus epidermidis. The experiment is described as follows: Antibacterial activity against methicillin-resistant Staphylococcus epidermidis 14-21 after 18 to 24 hrs.
Experiment [9] has as its system Staphylococcus epidermidis. In words: Antibacterial activity against methicillin-resistant Staphylococcus epidermidis 14-22 after 18 to 24 hrs.
Experiment [10] relates to Escherichia coli. The experiment is described as follows: Antibacterial activity against Escherichia coli 14-1 after 18 to 24 hrs. The gist of the method: as §1
The test system of experiment [11] is Staphylococcus epidermidis. The experiment is described as follows: Antibacterial activity against methicillin-resistant Staphylococcus epidermidis 14-37 after 18 to 24 hrs.
The subject of experiment [12] is Staphylococcus aureus. In words: Antibacterial activity against Staphylococcus aureus CMCC 26003 after 18 to 24 hrs. The essentials:
as §1

In experiment [13] the test system is Klebsiella pneumoniae. The experiment is described as follows: Antibacterial activity against ESBL-positive Klebsiella pneumoniae 14-17 after 18 to 24 hrs. The gist of the method: as §1
Experiment [14] concerns Enterococcus faecium. In words: Antibacterial activity against Enterococcus faecium 14-2 after 18 to 24 hrs. The essentials:
as §1

Experiment [15] relates to Klebsiella pneumoniae. The experiment is described as follows: Antibacterial activity against ESBL-positive Klebsiella pneumoniae 14-19 after 18 to 24 hrs. The gist of the method: as §1
Experiment [16] relates to Enterococcus faecium. In words: Antibacterial activity against Enterococcus faecium 14-5 after 18 to 24 hrs. The essentials: as §1
Experiment [17] relates to Staphylococcus aureus. The experiment is described as follows: Antibacterial activity against methicillin-sensitive Staphylococcus aureus 14-2 after 18 to 24 hrs. The gist of the method:
as §1

Experiment [18] concerns Escherichia coli. In words: Antibacterial activity against ESBL-positive Escherichia coli 14-1 after 18 to 24 hrs. The gist of the method: as §1
The subject of experiment [19] is Enterococcus faecalis. The experiment is described as follows: Antibacterial activity against Enterococcus faecalis 14-2 after 18 to 24 hrs. The gist of the method: as §1
Experiment [20] deals with Staphylococcus aureus. The experiment is described as follows: Antibacterial activity against methicillin-sensitive Staphylococcus aureus 14-3 after 18 to 24 hrs. The essentials:
as §1

Experiment [21] relates to Enterococcus faecium. In words: Antibacterial activity against Enterococcus faecium 14-1 after 18 to 24 hrs. The gist of the method: as §1
Experiment [22] concerns Staphylococcus epidermidis. In words: Antibacterial activity against methicillin-resistant Staphylococcus epidermidis 14-39 after 18 to 24 hrs.
The test system of experiment [23] is Klebsiella pneumoniae. The experiment is described as follows: Antibacterial activity against Klebsiella pneumoniae 14-3 after 18 to 24 hrs. The gist of the method: as §1
The subject of experiment [24] is Staphylococcus aureus. In words: Antibacterial activity against methicillin-sensitive Staphylococcus aureus 14-4 after 18 to 24 hrs. The essentials:
as §1

Experiment [25] relates to Escherichia coli. The experiment is described as follows: Antibacterial activity against ESBL-positive Escherichia coli 14-2 after 18 to 24 hrs. The gist of the method: as §1
Experiment [26] relates to Enterococcus faecium. The experiment is described as follows: Antibacterial activity against Enterococcus faecium 14-6 after 18 to 24 hrs. The essentials: as §1
Experiment [27] concerns Klebsiella pneumoniae. The experiment is described as follows: Antibacterial activity against Klebsiella pneumoniae 14-4 after 18 to 24 hrs. The essentials: as §1
Experiment [28] relates to Staphylococcus epidermidis. The experiment is described as follows: Antibacterial activity against methicillin-sensitive Staphylococcus epidermidis 14-2 after 18 to 24 hrs. The essentials: as §1
Experiment [29] has as its system Escherichia coli. In words: Antibacterial activity against Escherichia coli 14-2 after 18 to 24 hrs. The gist of the method: as §1
In experiment [30] the test system is Pseudomonas aeruginosa. The experiment is described as follows: Antibacterial activity against Pseudomonas aeruginosa ATCC 27853 after 18 to 24 hrs. The essentials:
as §1

In experiment [31] the test system is Pseudomonas aeruginosa. In words: Antibacterial activity against Pseudomonas aeruginosa 14-14 after 18 to 24 hrs. The essentials:
as §1

The subject of experiment [32] is Streptococcus pneumoniae. The experiment is described as follows: Antibacterial activity against Streptococcus pneumoniae ATCC 19615 after 18 to 24 hrs. The gist of the method: as §1
The subject of experiment [33] is Klebsiella pneumoniae. The experiment is described as follows: Antibacterial activity against ESBL-positive Klebsiella pneumoniae 14-18 after 18 to 24 hrs. The essentials: as §1
Experiment [34] relates to Pseudomonas aeruginosa. In words: Antibacterial activity against Pseudomonas aeruginosa 14-19 after 18 to 24 hrs. The gist of the method: as §1
Experiment [35] has as its system Pseudomonas aeruginosa. The experiment is described as follows: Antibacterial activity against Pseudomonas aeruginosa 14-16 after 18 to 24 hrs. The gist of the method: as §1
Experiment [36] has as its system Pseudomonas aeruginosa. In words: Antibacterial activity against Pseudomonas aeruginosa 14-9 after 18 to 24 hrs. The gist of the method:
as §1

The subject of experiment [37] is Pseudomonas aeruginosa. In words: Antibacterial activity against Pseudomonas aeruginosa 14-15 after 18 to 24 hrs. The essentials: as §1

≈ marks a conversion by molar mass, not a printed value.

On to `NNC(=O)c1ccncc1` [ISONIAZID], for which the MIC90 in experiment [1] was 0.049 µg/mL (≈ 0.357 µM).
Take `C[C@H]1COc2c(N3CCN(C)CC3)c(F)cc3c(=O)c(C(=O)O)cn1c23.C[C@H]1COc2c(N3CCN(C)CC3)c(F)cc3c(=O)c(C(=O)O)cn1c23.O` [LEVOFLOXACIN]: the minimal inhibitory concentration (MIC) amounted to 16 µg/mL in experiment [2]; 8 µg/mL in experiment [3]; 64 µg/mL in [4]; 8 µg/mL in [5]; 8 µg/mL in [6]; 128 µg/mL in experiment [7]. Besides, the MIC was 64 µg/mL in experiment [8]; 32 µg/mL in experiment [9]; 4 µg/mL in experiment [10]; 64 µg/mL in experiment [11]; 0.125 µg/mL in experiment [12]; 4 µg/mL in experiment [13]. Further, the MIC amounted to 32 µg/mL in experiment [14]; 64 µg/mL in experiment [15]; 64 µg/mL in [16]; 0.25 µg/mL in experiment [17]; 2 µg/mL in experiment [18]; 1 µg/mL in [19]. The minimum inhibitory concentration (MIC) was 0.125 µg/mL in experiment [20]; 16 µg/mL in experiment [21]; 64 µg/mL in [22]; 16 µg/mL in [23]; 0.5 µg/mL in experiment [24]; 8 µg/mL in [25]. The MIC in experiment [26] is 64 µg/mL; in [27], 8 µg/mL; in [28] it was 128 µg/mL; in experiment [29] it was 4 µg/mL.
`COc1c(N2C[C@@H]3CCCN[C@@H]3C2)c(F)cc2c(=O)c(C(=O)O)cn(C3CC3)c12` [MOXIFLOXACIN]: the MIC in [2] was determined as 8 µg/mL (≈ 19.9 µM); in [3], 16 µg/mL (≈ 39.9 µM); in experiment [4], 16 µg/mL (≈ 39.9 µM); in experiment [5] it was 4 µg/mL (≈ 9.96 µM); in experiment [6] it was 8 µg/mL (≈ 19.9 µM); in experiment [7], 32 µg/mL (≈ 79.7 µM). Moreover, the MIC in experiment [8] amounted to 32 µg/mL (≈ 79.7 µM); in [30] it was 2 µg/mL (≈ 4.98 µM); in experiment [9] it was 8 µg/mL (≈ 19.9 µM); in experiment [11], 8 µg/mL (≈ 19.9 µM); in experiment [12], 0.06 µg/mL (≈ 0.149 µM); in [13], 8 µg/mL (≈ 19.9 µM). Moreover, the MIC was found to be 16 µg/mL (≈ 39.9 µM) in experiment [31]; 64 µg/mL (≈ 159 µM) in experiment [15]; 8 µg/mL (≈ 19.9 µM) in [16]; 0.06 µg/mL (≈ 0.149 µM) in [17]; 0.015 µg/mL (≈ 0.0374 µM) in experiment [32]; 0.5 µg/mL (≈ 1.25 µM) in [19]. The MIC in experiment [33] was 1 µg/mL (≈ 2.49 µM); in experiment [20] it was under 0.008 µg/mL; in experiment [21], 8 µg/mL (≈ 19.9 µM); in experiment [22], 8 µg/mL (≈ 19.9 µM); in experiment [23], 32 µg/mL (≈ 79.7 µM); in [24], under 0.008 µg/mL. The MIC in experiment [26] worked out at 8 µg/mL (≈ 19.9 µM); in [27], 16 µg/mL (≈ 39.9 µM); in [34], 1 µg/mL (≈ 2.49 µM); in experiment [35], 8 µg/mL (≈ 19.9 µM); in [28], 32 µg/mL (≈ 79.7 µM); in [36], 4 µg/mL (≈ 9.96 µM). In [37], this compound showed an MIC of 16 µg/mL (≈ 39.9 µM).
`CO[C@H]1/C=C/O[C@@]2(C)Oc3c(C)c(O)c4c(O)c(c(/C=N/N5CCN(C)CC5)c(O)c4c3C2=O)NC(=O)/C(C)=C\C=C\[C@H](C)[C@H](O)[C@@H](C)[C@@H](O)[C@@H](C)[C@H](OC(C)=O)[C@@H]1C` [RIFAMPIN]: the MIC90 in [1] was found to be 0.05 µg/mL (≈ 0.0608 µM).

The record behind these values is ChEMBL document CHEMBL3632558, “Synthesis, antimycobacterial and antibacterial activity of l-[(1R,2S)-2-fluorocyclopropyl]naphthyridone derivatives containing an oxime-functionalized pyrrolidine moiety” (2015).
